# From PubChem BioAssay AID624064 (Broad Institute, 2012)
# Activity calls are given as the source filed them.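 Rule for the calls: active = fitted curve reaching 35% inhibition at both 405 and 600 nm absorbance, in duplicate, within twice the top valid dose; inactive = the rest, including signal rising instead of falling.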
# Tested on: not listed separately
# Assay: iron-limited Pseudomonas aeruginosa growth inhibition – whole organism, OD600, EDDHA, dry powder, set 7, dose response (AID 624064)
# Conditions: P. aeruginosa growth with EDDHA, OD600, 24-30 h; at 120 µM (top of the series)
# Outline: (§1)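 system = Pseudomonas aeruginosa whole cells, strain ATCC 15692 | amount = bacterial inoculum at final OD600 of 0.0000005 | buffer or medium = succinate M9 medium, pH 7.0, iron-limited with 2 µM EDDHA (final) | detection = OD600 absorbance | times = bacterial growth with compound for 24-30 h at 37 °C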
row,Structure (SMILES),"activity change, negative = inhibition"
1,CCCCC(c1ccc(Cl)cc1)c1nn[nH]n1 (stereo not given),-5.82% (inactive)
2,CCCCC(C#N)c1ccc(Cl)cn1 (stereo not given),-2.96% (inactive)
3,COCCC(C#N)c1ccc(F)cc1 (stereo not given),-1.09% (inactive)
4,N#CC1c2ccc(Cl)cc2CCc2cccnc21 (stereo not given),31.2% (inactive)
5,COCCOCCC(C#N)c1ccc(Cl)cc1 (stereo not given),2.11% (inactive)
6,N#CC(c1ccc(Cl)cc1)c1ccccn1 (stereo not given),-30.8% (inactive)
7,COCCOCCC(C#N)c1ccc(F)cc1 (stereo not given),-18.1% (inactive)
8,N#CC(c1ccc(C(F)(F)F)c(Cl)n1)c1ccccc1OC(F)(F)F (stereo not given),-8.43% (inactive)
9,CCCCC(C#N)c1ccc(F)cn1 (stereo not given),-4.82% (inactive)
10,CCCCC(C#N)c1ccc(Cl)cc1 (stereo not given),13.2% (inactive)
11,N#CC(c1ccc(F)cc1)c1cccc(Cl)n1 (stereo not given),-35.8% (inactive)
12,Clc1ccc(C(c2cccc(Cl)n2)c2nn[nH]n2)cc1 (stereo not given),11.3% (inactive)
13,N#CC(c1ccc(Cl)cc1)N1CCCC1 (stereo not given),-7.6% (inactive)
14,CN(C)CCCC(C#N)c1ccc(F)cc1 (stereo not given),-34.3% (inactive)
15,N#Cc1cccc(C(C#N)c2ccc(F)cc2)n1 (stereo not given),-25.4% (inactive)
16,CCCCC(C#N)c1ccccn1 (stereo not given),11% (inactive)
17,CN(C)CCCC(C#N)c1ccc(Cl)cc1 (stereo not given),-12.9% (inactive)
18,COCCC(C#N)c1ccc(Cl)cc1 (stereo not given),-16.8% (inactive)
19,COCCNC(C#N)c1ccc(Cl)cc1 (stereo not given),-0.512% (inactive)

# Tested on: P. aeruginosa growth with EDDHA, OD600, 24-30 h
# Assay: as above
# Conditions: not given
# Outline: as §1
row,Structure (SMILES),AC35
1,CCCCC(C#N)c1ccc(F)cc1 (stereo not given),> 120 µM (inactive)
